Test results as given in ChEMBL document CHEMBL2440013, “New quaternary ammonium camphor derivatives and their antiviral activity, genotoxic effects and cytotoxicity” (Bioorg Med Chem, 2013).
Where a name gives a salt, the structure may show the parent alone.

Tests used:
[1] = Antiviral activity against Influenza virus A/California/07/09 (H1N1)pdm09 infected in MDCK cells assessed as inhibition of viral replication incubated for 1 hr prior to viral infection measured after 48 hrs by hemagglutination reaction; type: functional, cell-based, Influenza A virus (A/California/07/2009(H1N1))
Method in brief: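 MDCK monolayers in MEM were pre-incubated with compound for 1 h at 37 °C before infection, then held 48 h at 37 °C in 5% CO2. Virus yield was read by haemagglutination: equal volumes of supernatant and 1% chicken erythrocytes, 60 min at room temperature. Triplicates were run. EC50 was the concentration that halved virus production (0.3 log10 EID50 titre drop).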

[2] = Selectivity index, ratio of CTD50 for MDCK cells to EC50 for Influenza A virus California/07/09(H1N1) pdm09 infected in MDCK cells; type: toxicity, cell-based; conditions: dog, read-out: Selectivity Index
Method in brief: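 CTD50 came from MDCK cells given twofold dilutions (1000–4 µg/ml) in MEM for 48 h at 37 °C, 5% CO2. CTD50 was the concentration halving OD versus control. SI is CTD50 divided by EC50 from the haemagglutination-based antiviral assay.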

[3] = Cytotoxicity against MDCK cells after 48 hrs by MTT assay; type: cell-based, Canis lupus familiaris; conditions: dog, read-out: CTD50
Method in brief: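 MDCK cells were grown in MEM at 37 °C, 5% CO2 to a confluent monolayer. They were then exposed for 48 h to twofold dilutions (1000–4 µg/ml in MEM), washed twice with saline, and given MTT ([…] in saline) for 1 h. Formazan was dissolved in DMSO and OD read at 535 nm. Triplicates were run. CTD50 is the concentration halving OD versus control wells.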

Escherichia coli [4] = assay: Induction of mutagenicity in Escherichia coli BL21(DE3) expressing pRAC-gfp assessed as modulation of reporter protein GFP synthesis at 150 uM incubated for 1.5 hrs followed by plasmid maturation measured after 1.5 hrs by fluorophotometry relative to control; type: toxicity
[5] = Toxicity in Escherichia coli BL21(DE3) expressing pET36b-gfp assessed as inhibition of IPTG-induced reporter protein GFP synthesis at 150 uM after 1.5 hrs by fluorophotometry relative to control; conditions: Escherichia coli BL21(DE3) cells expressing pET36b-gfp, read-out: Activity
Method in brief: (§1)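 E. coli BL21(DE3) carrying the IPTG-inducible gfp plasmid was grown in LB at 37 °C with shaking to D600 0.4–0.5, then treated with compound for 1.5 h. OD600 and GFP emission 500–600 nm (excitation 491 nm) were read. Control cells were untreated, with 1 mM IPTG (final) added after 1.5 h. Fluorescence decreases of 20% and 50% versus control were counted as toxic and extremely toxic.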

Escherichia coli [6] = assay: Induction of mutagenicity in Escherichia coli BL21(DE3) expressing pRAC-gfp assessed as induction of reporter protein GFP synthesis at 10 ug/ml incubated for 1.5 hrs followed by plasmid maturation measured after 1.5 hrs by fluorophotometry; type: toxicity
Method in brief: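 BL21(DE3) carried pRAC-gfp, with GFP under the Proteus mirabilis recA regulatory region. Cells were grown in LB at 37 °C with shaking to OD600 0.4–0.5, given compound, grown 1.5 h, then held 1.5 h at 4–6 °C for chromophore maturation. OD600 and GFP emission (500–600 nm, excitation 491 nm) were measured. Controls were water (negative) and nalidixic acid […] (positive). Result is % change in GFP versus control.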

Escherichia coli [7] = assay: Induction of mutagenicity in Escherichia coli BL21(DE3) expressing pRAC-gfp assessed as modulation of reporter protein GFP synthesis at 2 uM incubated for 1.5 hrs followed by plasmid maturation measured after 1.5 hrs by fluorophotometry; type: toxicity
[8] = Toxicity in Escherichia coli BL21(DE3) expressing pET36b-gfp assessed as inhibition of IPTG-induced reporter protein GFP synthesis at 2 uM after 1.5 hrs by fluorophotometry relative to control; conditions: Escherichia coli BL21(DE3) cells expressing pET36b-gfp, read-out: Activity; method in brief: as §1
U-937 = assay: Cytotoxicity against human U937 cells after 72 hrs by MTT assay; type: functional
Method in brief: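 Cells were grown in RPMI-1640 with 10% embryonic calf serum, 2 mmol/L L-glutamine, gentamicin and lincomycin. Compounds in DMSO were added, then 72 h at 37 °C, 5% CO2. Three wells per concentration, with untreated cells as control. 1% MTT for 4 h, DMSO for 15 min, OD 570 nm. CTD50 is the concentration killing 50% of cells.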

Row | SMILES | EC50 ([1]; Influenza A virus, pdm09, MDCK) | selectivity ratio [2] | CC50 at 48 h [3] | further results
1 | CC[N+](CC)(CCCCC[N+](CC)(CC)CC/N=C1\C[C@H]2CC[C@]1(C)C2(C)C)CC/N=C1\C[C@H]2CC[C@]1(C)C2(C)C | 14.7 µM | 87 | 1280 µM | 
2 | CC(N)C12CC3CC(CC(C3)C1)C2 (stereo unspecified) [RIMANTADINE HYDROCHLORIDE] | 67 µM | 5 | 335 µM | 
3 | CC[N+](CC)(CCCCCCCCC[N+](CC)(CC)CC/N=C1\C[C@H]2CC[C@]1(C)C2(C)C)CC/N=C1\C[C@H]2CC[C@]1(C)C2(C)C | 6.9 µM | 82 | 578 µM | Activity (Escherichia coli [4]): 51%; inhibition at 1.5 h, 150 µM [5]: 65%
4 | CC(N)C1C[C@@H]2CC[C@H]1C2 (stereo partly specified) [DEITIFORIN] |  |  | 1270 µM | 
5 | CCN(CC)CC/N=C1\C[C@H]2CC[C@]1(C)C2(C)C | 10 µM | 81 | 807 µM | 
6 | CC[N+](CC)(CC/N=C1\C[C@H]2CC[C@]1(C)C2(C)C)Cc1ccc(C[N+](CC)(CC)CC/N=C2\C[C@H]3CC[C@]2(C)C3(C)C)cc1 | 43.4 µM | 33 | 1450 µM | 
7 | CCn1cc(C(=O)O)c(=O)c2ccc(C)nc21 [NALIDIXIC ACID] |  |  |  | Activity (Escherichia coli [6]): 500%
8 | CC[N+](CC)(CCCCCCCCCCCC[N+](CC)(CC)CC/N=C1\C[C@H]2CC[C@]1(C)C2(C)C)CC/N=C1\C[C@H]2CC[C@]1(C)C2(C)C | 59.9 µM | 2 | 128 µM | Activity (Escherichia coli [4]): 74%; inhibition at 1.5 h, 150 µM [5]: 89%
9 | CC12CCC(CC1=O)C2(C)C (single isomer, unassigned; (+)) [CAMPHOR] |  | 2 | 3290 µM | EC50 ([1]; mdck): 1640 µM; Activity (Escherichia coli [7]): 5%; inhibition at 1.5 h, 2 µM [8]: 6%
10 | CC[N+](CC)(CCCCCC[N+](CC)(CC)CC/N=C1\C[C@H]2CC[C@]1(C)C2(C)C)CC/N=C1\C[C@H]2CC[C@]1(C)C2(C)C.[Br-].[Br-] | 81.2 µM | 21 | 1710 µM | CTD50 (U-937): 82.1 µM
11 | CC[N+](CC)(CC)CC/N=C1\C[C@H]2CC[C@]1(C)C2(C)C | 140 µM | 13 | 1780 µM | 
12 | CC[N+](C)(CC)CC/N=C1\C[C@H]2CC[C@]1(C)C2(C)C | 40.4 µM |  | 1890 µM | 
13 | CC[N+](CC)(CCCCCCCC[N+](CC)(CC)CC/N=C1\C[C@H]2CC[C@]1(C)C2(C)C)CC/N=C1\C[C@H]2CC[C@]1(C)C2(C)C | 13.2 µM | 42 | 552 µM | Activity (Escherichia coli [4]): 57%; inhibition at 1.5 h, 150 µM [5]: 67%
14 | NC12CC3CC(CC(C3)C1)C2 [AMANTADINE] |  | 4 | 284 µM | EC50 ([1]; mdck): 64.2 µM
15 | CC[N+](CC)(CCCCCCCCCC[N+](CC)(CC)CC/N=C1\C[C@H]2CC[C@]1(C)C2(C)C)CC/N=C1\C[C@H]2CC[C@]1(C)C2(C)C | 55.3 µM | 5 | 285 µM | Activity (Escherichia coli [4]): 70%; inhibition at 1.5 h, 150 µM [5]: 78%
